# This sample holds only a part of the variants without activity.
# B1: tRNA (parent)
# chain: CUCUCGGUAGCCAAGUUGGUUUAAGGCGCAAGACUUUAAUUUAUCACUACGAAAUCUUGAGAUCGGGCGUUCGACUCGCCCCCGGGAGAUUUUUUCCUCGAGCAA
# Variants of: B1
# Assay: nonsense suppression (GFP-seq) (ratio to wild type); higher = more function; SUP4oc tRNA, yeast GFP reporter sort-seq
# Method in brief: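 Nonsense suppression (GFPSEQ) is the median GFP/RFP ratio of each sorting bin, weighted by the variant's estimated share of cells in that bin and expressed relative to the unmutated parent tRNA. Yeast strains carried genome-integrated variants of an ochre-suppressor tRNA from a library with ~3% random mutations, plus a galactose-driven GFP ochre reporter and RFP, and were grown in raffinose/galactose medium containing 80 mg/L adenine. Cells were sorted into GFP/RFP bins, each bin was Illumina-sequenced (phred ≥30), and variants were kept only with ≥100 reads and ≥30 cells.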
row,Variant,nonsense suppression
1,C72G G88U,≤ 0.026
2,U76A C82U,≤ 0.026
3,C80G G84A,≤ 0.026
4,C80U G85A,0.733
5,C79A A87C,≤ 0.026
6,G85C A89C,≤ 0.026
7,G73A G88A,0.0281
8,G73A G88U,0.0757
9,G78A G88C,0.0845
10,C83U,0.535
11,U76A G85U,0.0588
12,C80A C82U,≤ 0.026
13,A74U G84C,≤ 0.026
14,G78C G84U,0.0271
15,C75A,0.996
16,C75G,1.04
17,C75U,0.972
18,C81U G88U,0.0501
19,G78A G84U,0.0325
20,G78A G84A,0.459
21,U76A A87G,0.0534
22,G85A G88C,≤ 0.026
23,A74C C81U,≤ 0.026
24,G78A A87C,0.032
25,G78A A87G,0.294
26,G78A A87U,0.032

row,Variant,nonsense suppression
1,C75A G85A,1.05
2,C77U C83A,≤ 0.026
3,C80U,0.697
4,G88C,0.028
5,C82A G84U,≤ 0.026
6,C83U A87U,≤ 0.026
7,C83U A87G,0.0621
8,G85C,0.163
9,G85U,1.12
10,G85A,0.982
11,C81U G84U,0.065
12,C81U G84A,0.0642
13,C83U G84U,0.027
14,C72G G78A,0.0282
15,C80U G84A,0.125
16,U76A C80U,0.0419
17,C81U A87G,0.239
18,C77U C79A C83A,≤ 0.026
19,G88U A89C,≤ 0.026
20,G88U A89G,≤ 0.026
21,C75U U76G,0.172
22,C82A G85U,0.0445
23,U76C G78C,0.118
24,U76C G78A,0.0382
25,U76C G78U,0.0507
26,C72U G78A,0.0322

row,Variant,nonsense suppression
1,A74U C79U,0.0357
2,C82U G85A,0.99
3,G78U C83A,0.0425
4,C81G G88A,≤ 0.026
5,C79A C83A,≤ 0.026
6,U71G C72U,≤ 0.026
7,C83U G86A,≤ 0.026
8,C82U,1.05
9,G73A,1.12
10,A74C U76C G86A A89G,≤ 0.026
11,G78A C81G,0.0732
12,C72A G85C,≤ 0.026
13,C79U,0.879
14,C72U C81A,≤ 0.026
15,G78U,0.63
16,G78C,0.202
17,G78A,0.775
18,G78C G85U,0.232
19,G73C C83A,≤ 0.026
20,G73A A89C,0.0768
21,U71G C77A C79U A87U,≤ 0.026
22,G73A G84C,0.361
23,G73A G84A,0.191
24,G73U C81U,0.0263
25,G85A A87G,1.18
26,G85A A87U,0.19

# From the RNAGym collection of RNA variant scans (doi:10.1101/gad.245936.114)
